Assay results published in ChEMBL document CHEMBL1143996, “Toward the development of chemoprevention agents (III): synthesis and anti-inflammatory activities of a new class of 5-glycylamino-2-substituted-phenyl-1,3-dioxacycloalkanes” (Bioorg Med Chem, 2008).

What was measured:
[1] = tested on: Mus musculus; experiment: Toxicity assessed as tail bleeding in Kunming mouse at 200 mg/kg, po after 5 mins; type: organism-based; design: dose 200 mg/kg, route oral; conditions: in vivo
Outline: (§1)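 Male mice (18–22 g) given a single oral dose, normal saline vehicle, n = 10. At set times after dosing, mouse restrained in a tube holder with tail protruding and a 2-mm tail cut made. Blood wiped away every 30 s until bleeding stopped; bleeding time recorded in s and compared with pre-dose values.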

[2] = tested on: Mus musculus; experiment: Toxicity assessed as tail bleeding in Kunming mouse at 200 mg/kg, po after 30 mins; type: organism-based; design: dose 200 mg/kg, route oral; conditions: in vivo, 0.5 h; outline: as §1
[3] = tested on: Mus musculus; experiment: Toxicity assessed as tail bleeding in Kunming mouse at 200 mg/kg, po after 15 mins; type: organism-based; design: dose 200 mg/kg, route oral; conditions: in vivo, 0.25 h; outline: as §1
[4] = tested on: Mus musculus; experiment: Toxicity assessed as tail bleeding in Kunming mouse at 200 mg/kg, po after 60 mins; type: organism-based; design: dose 200 mg/kg, route oral; conditions: in vivo, 1 h; outline: as §1
[5] = tested on: Mus musculus; experiment: Antiinflammatory activity in Kunming mouse assessed as inhibition of xylene-induced ear edema at 20 mg/kg, po; type: functional
[6] = tested on: Mus musculus; experiment: Antiinflammatory activity in Kunming mouse assessed as inhibition of xylene-induced ear edema at 30 mg/kg, po; type: functional
Outline: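 Male Kunming mice, 12 per group (tables give n = 11), dosed orally by gavage as a suspension in 0.5% carboxymethyl cellulose; CMC alone as vehicle control. After 30 min, 0.03 mL xylene applied to both surfaces of the right ear, with the left ear as control.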

## C[C@H]1O[C@@H](c2ccccc2)OC[C@H]1NC(=O)CN
[1]
  Time: 2.02 min
[2]
  Time: 2.01 min
[3]
  Time: 2 min
[4]
  Time: 2.03 min

## NCC(=O)N[C@H]1CCO[C@H](c2ccc(Cl)cc2)OC1
[1]
  Time: 2.02 min
[2]
  Time: 2 min
[3]
  Time: 1.99 min
[4]
  Time: 1.99 min

## C[C@H]1O[C@@H](c2ccc(Cl)cc2)OC[C@H]1N
[5]
  inhibition in vivo at 20 mg/kg: 66.7%

## C[C@H]1O[C@@H](c2cccc([N+](=O)[O-])c2)OC[C@H]1NC(=O)CN
[1]
  Time: 2.01 min
[2]
  Time: 1.98 min
[3]
  Time: 2.01 min
[4]
  Time: 2 min

## NCC(=O)N[C@H]1CO[C@@H](c2cccc([N+](=O)[O-])c2)OC1
[1]
  Time: 2 min
[2]
  Time: 2.04 min
[3]
  Time: 2 min
[4]
  Time: 2.02 min

## NCC(=O)N[C@H]1CO[C@@H](c2ccc(Cl)cc2)OC1
[1]
  Time: 2.01 min
[2]
  Time: 2 min
[3]
  Time: 2.01 min
[4]
  Time: 2 min

## C[C@H]1O[C@@H](c2ccc([N+](=O)[O-])cc2)OC[C@H]1NC(=O)CN
[1]
  Time: 2 min
[2]
  Time: 1.98 min
[3]
  Time: 2.02 min
[4]
  Time: 2.01 min

## NCC(=O)N[C@H]1CO[C@@H](c2ccc([N+](=O)[O-])cc2)OC1
[1]
  Time: 2.02 min
[2]
  Time: 2.04 min
[3]
  Time: 2.01 min
[4]
  Time: 2.02 min

## CC(=O)Oc1ccccc1C(=O)O [ASPIRIN]
[6]
  inhibition in vivo at 30 mg/kg: 40.7%

## C[C@H]1O[C@@H](c2ccc(Cl)cc2)OC[C@H]1NC(=O)CN
[1]
  Time: 2.04 min
[2]
  Time: 2 min
[3]
  Time: 2.01 min
[4]
  Time: 2.01 min

## NCC(=O)N[C@H]1CCO[C@H](c2cccc([N+](=O)[O-])c2)OC1
[1]
  Time: 2.02 min
[2]
  Time: 2 min
[3]
  Time: 2 min
[4]
  Time: 2.02 min

## NCC(=O)N[C@H]1CO[C@@H](c2ccccc2)OC1
[1]
  Time: 2 min
[2]
  Time: 2.02 min
[3]
  Time: 2 min
[4]
  Time: 2.01 min

## NCC(=O)N[C@H]1CCO[C@@H](c2ccc(Cl)cc2)OC1
[1]
  Time: 1.99 min
[2]
  Time: 2.01 min
[3]
  Time: 2.01 min
[4]
  Time: 2 min

## NCC(=O)N[C@H]1CCO[C@@H](c2cccc([N+](=O)[O-])c2)OC1
[1]
  Time: 1.99 min
[2]
  Time: 2.05 min
[3]
  Time: 1.99 min
[4]
  Time: 1.99 min

## Cc1ccc([C@H]2OC[C@@H](NC(=O)CN)[C@@H](C)O2)cc1
[1]
  Time: 2 min
[2]
  Time: 2.02 min
[3]
  Time: 2.04 min
[4]
  Time: 2 min

## NCC(=O)N[C@H]1CCO[C@@H](c2ccc([N+](=O)[O-])cc2)OC1
[1]
  Time: 2 min
[2]
  Time: 2 min
[3]
  Time: 2.05 min
[4]
  Time: 1.99 min

## C[C@H]1O[C@@H](c2ccc([N+](=O)[O-])cc2)OC[C@H]1N
[5]
  inhibition in vivo at 20 mg/kg: 78.5%

## NCC(=O)N[C@H]1CCO[C@H](c2ccc([N+](=O)[O-])cc2)OC1
[1]
  Time: 2.01 min
[2]
  Time: 2 min
[3]
  Time: 2.01 min
[4]
  Time: 1.99 min

## Cc1ccc([C@H]2OC[C@@H](NC(=O)CN)CO2)cc1
[1]
  Time: 2 min
[2]
  Time: 1.99 min
[3]
  Time: 2 min
[4]
  Time: 2 min
